The source made the active and inactive calls.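 The calls were made as follows: active = signal-lowering compounds whose fitted half-effect concentration is no more than twice the top tested dose; inconclusive = flat curve with 30 to 70% inhibition, or poor fit; inactive = the rest.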

This experiment is described as follows: quencher artefacts in RAD54 branch migration readout – biochemical, Cy5 label, cherry-picked samples, artefact control for RAD54 inhibitor project, dose response (AID 651651). To be noted: Cy5 DNA fluorescence quench counter-screen; series mostly up to 50 µM. The method in brief: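 assay system = human RAD54 enzyme | quantity = 30 nM RAD54 in the enzyme mix | buffer or medium = 25 mM Tris pH 7.5, 3 mM MgCl2, 2 mM ATP | also added = branched DNA substrate labelled with Cy5 and BHQ quencher | doses = pinned compound dose series | timing = 60 min reaction, room temperature | signal = fluorescence of the Cy5-labelled DNA substrate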
On the technique in general: Counterscreens check selectivity or assay interference.
Regarding `CO[C@@H]1CN(C)C(=O)c2cc(NC(C)=O)ccc2OC[C@H](C)N(Cc2ccccc2C(=O)O)C[C@@H]1C`, the call was inactive.
In the case of `C[C@@H]1CCCCO[C@@H](CN(C)S(C)(=O)=O)[C@H](C)CN([C@H](C)CO)C(=O)c2cc(NC(=O)Nc3ccc4c(c3)OCO4)ccc2O1` it was “inactive”; in that of `COc1ccc(S(=O)(=O)N(C)C[C@@H]2Oc3ccc(NC(=O)Nc4ccc5c(c4)OCO5)cc3C(=O)N([C@H](C)CO)C[C@H]2C)cc1`, “inactive”; in that of `CN(C)CC(=O)Nc1ccc2c(c1)[C@@H]1C[C@H](CC(=O)NC3CCCCC3)O[C@@H](CO)[C@@H]1O2`, “inactive”.
As to `CN(C)c1ccc2c(c1)[C@@H]1C[C@@H](CC(=O)NCCN3CCCCC3)O[C@H](CO)[C@@H]1O2`, the compound was classed as inactive.
Next, `CO[C@@H]1CN(C)C(=O)c2ccc(NC(C)=O)cc2OC[C@@H](C)N(C(=O)c2ccccn2)C[C@H]1C`: “inactive”.
As to `COc1ccc(S(=O)(=O)N(C)C[C@@H]2Oc3ccc(NC(=O)Nc4ccc5c(c4)OCO5)cc3C(=O)N([C@@H](C)CO)C[C@H]2C)cc1`, the call was inactive.
In the case of `O=S(=O)(c1ccccc1)N1CCCCN2[C@H](CO)[C@H](c3ccc(C#CC4CCCC4)cc3)[C@@H]2C1` it was “inactive”; in that of `CN(C)c1ccc2c(c1)[C@@H]1C[C@H](CC(=O)NCCN3CCCCC3)O[C@H](CO)[C@@H]1O2`, “inactive”; in that of `COc1ccc(-c2ccc3c(c2)O[C@H](CN(C)C(C)=O)[C@H](C)CN([C@@H](C)CO)S3(=O)=O)cc1`, “inactive”.
Take `CN(C)c1ccc2c(c1)[C@H]1C[C@H](CC(=O)NCCN3CCCCC3)O[C@@H](CO)[C@H]1O2`: the compound was classed as inactive.
`COc1ccc(CN(C)C[C@@H]2Oc3ccc(NC(=O)Nc4ccc(F)cc4)cc3C(=O)N([C@@H](C)CO)C[C@H]2C)cc1`: the call was inactive.
Next, `COc1ccccc1CNC(=O)C[C@H]1C[C@@H]2c3cc(NC(=O)c4cccnc4)ccc3O[C@@H]2[C@H](CO)O1`: “inactive”; `CN1CCN(C(=O)C[C@H]2C[C@@H]3c4cc(NC(=O)Cc5ccncc5)ccc4O[C@@H]3[C@@H](CO)O2)CC1`: “inactive”.
Next, `COc1ccc(C#Cc2ccc([C@H]3[C@@H](CO)N4CCCCN(C(=O)Nc5cccc(F)c5)C[C@H]34)cc2)cc1`: “inactive”; `C[C@H]1CCCCO[C@@H](CN(C)C(=O)Nc2ccc3c(c2)OCO3)[C@@H](C)CN([C@@H](C)CO)C(=O)c2cc(NC(=O)Nc3ccc(C(F)(F)F)cc3)ccc2O1`: “inactive”.
In the case of `COc1ccc(CN(C)C[C@@H]2Oc3ccc(NC(=O)Nc4ccc(OC)cc4)cc3C(=O)N([C@H](C)CO)C[C@H]2C)cc1` it was “inactive”; in that of `COc1ccc(CN(C)C[C@@H]2Oc3ccc(NC(=O)NC4CCCCC4)cc3C(=O)N([C@@H](C)CO)C[C@H]2C)cc1`, “inactive”.
On to `COc1ccc(S(=O)(=O)N(C)C[C@@H]2Oc3ccc(NC(=O)NC(C)C)cc3CC(=O)N([C@@H](C)CO)C[C@@H]2C)cc1`, for which the result was inactive.
For the compound `C[C@@H]1CN([C@H](C)CO)C(=O)c2cc(NC(=O)Nc3ccc4c(c3)OCO4)ccc2O[C@H]1CN(C)Cc1ccc2c(c1)OCO2`, the compound was called inactive.
Next, `C[C@H]1CN([C@@H](C)CO)C(=O)c2cc(NS(=O)(=O)c3cccs3)ccc2O[C@@H]1CN(C)C(=O)Nc1cccc2ccccc12`: “inactive”.
Next, `Cc1ccc(S(=O)(=O)N(C)C[C@@H]2Oc3ccc(NC(=O)Nc4c(C)noc4C)cc3CC(=O)N([C@@H](C)CO)C[C@@H]2C)cc1`: “inactive”; `C[C@@H]1CN([C@@H](C)CO)C(=O)c2cc(C3=CCCC3)cnc2O[C@@H]1CN(C)C(=O)Nc1ccc(F)cc1`: “inactive”.
In the case of `COc1ccc(CN(C)C[C@@H]2Oc3ccc(NC(=O)Nc4ccc(OC)cc4)cc3C(=O)N([C@@H](C)CO)C[C@H]2C)cc1` it was “inactive”; in that of `Cc1noc(C)c1NC(=O)N(C)C[C@H]1Oc2c(NC(=O)Nc3ccc(C(F)(F)F)cc3)cccc2C(=O)N([C@@H](C)CO)C[C@H]1C`, “inactive”.
`O=C(C[C@@H]1C[C@H]2c3cc(NC(=O)CC4CC4)ccc3O[C@H]2[C@@H](CO)O1)NCc1ccc(Cl)cc1`: the result was inactive.
On to `Cc1noc(C)c1NC(=O)Nc1ccc2c(c1)C(=O)N([C@@H](C)CO)C[C@@H](C)[C@H](CN(C)C(=O)Nc1cccc3ccccc13)O2`, for which the result was inactive.
In the case of `COc1ccc(CN(C)C[C@@H]2Oc3ccc(NC(=O)NC(C)C)cc3C(=O)N([C@@H](C)CO)C[C@H]2C)cc1` it was “inactive”; in that of `COc1ccc(S(=O)(=O)N(C)C[C@@H]2Oc3ccc(NC(=O)Nc4ccc(C(F)(F)F)cc4)cc3C(=O)N([C@H](C)CO)C[C@H]2C)cc1`, “inactive”.

Values taken from PubChem BioAssay AID651651 (Broad Institute, 2012).
